# Assay results from ChEMBL document CHEMBL1140759, “Synthesis, anti-Toxoplasma gondii and antimicrobial activities of benzaldehyde 4-phenyl-3-thiosemicarbazones and 2-[(phenylmethylene)hydrazono]-4-oxo-3-phenyl-5-thiazolidineacetic acids” (Bioorg Med Chem, 2008).
# Experiments:
# Toxoplasma gondii [1] = test: Antiparasitic activity against Toxoplasma gondii infected african green monkey Vero cells at 2 mM assessed as infected cells; assay type: functional
# In short: (§1)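 Vero cells were infected with RH-strain tachyzoites (5:1 parasite:cell) for 1 h, washed with PBS, and grown 24 h at 37 °C in medium 199 with 5% FCS. Compound was then added for 24 h. Cells were fixed with Bouin's, stained with Giemsa, and at least 400 cells were counted by light microscopy for the percentage infected. Hydroxyurea and sulfadiazine served as references.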
# Staphylococcus aureus = test: Antimicrobial activity against Staphylococcus aureus at 300 ug/disc; assay type: functional; settings: read-out: IZ
# In short: (§2)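 Disc diffusion on agar plates inoculated with a standardized microbial suspension, with paper discs carrying known compound amounts. DMSO-only discs served as negative controls, and chloramphenicol, rifampicin (bacteria) or nistatin (fungi) as references. The read-out is the mean inhibition zone diameter in mm. Each run was done three times and repeated if results differed.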
# Enterococcus faecalis = test: Antimicrobial activity against Streptococcus faecalis at 300 ug/disc; assay type: functional; settings: read-out: IZ; in short: as §2
# Toxoplasma gondii [2] = test: Antiparasitic activity against Toxoplasma gondii infected african green monkey Vero cells at 8 mM assessed as infected cells; assay type: functional; in short: as §1
# Escherichia coli = test: Antimicrobial activity against Escherichia coli at 300 ug/disc; assay type: functional; settings: read-out: IZ; in short: as §2
# Candida [3] = test: Antimicrobial activity against Candida sp. IMUR1224 at 300 ug/disc; assay type: functional; settings: read-out: IZ; in short: as §2
# Bacillus subtilis = test: Antimicrobial activity against Bacillus subtilis at 300 ug/disc; assay type: functional; settings: read-out: IZ; in short: as §2
# Candida [4] = test: Antimicrobial activity against Candida sp. IMUR4249; assay type: functional
# In short: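 Tube dilution MIC, run on compounds with a disc-diffusion zone of at least 18 mm. The DMSO stock (1 mg/mL) was serially diluted to 10–220 µg/mL final in medium, and strains were inoculated at 10^8/mL. Media were tryptic soy or nutrient agar for bacteria and Sabouraud liquid for fungi, incubated 24–48 h at 37 °C (bacteria) or 30 °C (fungi). MIC is the lowest concentration giving clear tubes.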
# Toxoplasma gondii [5] = test: Inhibition of intracellular parasite Toxoplasma gondii; assay type: functional, organism-based
# In short: (§3)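 Infected Vero cultures were exposed to compound at 0.01–30 mM for 24 h, in triplicate per assay. IC50 for infected cells and intracellular parasites was derived by non-linear regression, using trypan blue exclusion.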
# Candida albicans = test: Antimicrobial activity against Candida albicans at 300 ug/disc; assay type: functional; settings: read-out: IZ; in short: as §2
# Saccharomyces cerevisiae = test: Antimicrobial activity against Saccharomyces cerevisiae at 300 ug/disc; assay type: functional; settings: read-out: IZ; in short: as §2
# Toxoplasma gondii [6] = test: Antiparasitic activity against Toxoplasma gondii infected african green monkey Vero cells at 5 mM assessed as infected cells; assay type: functional; in short: as §1
# Micrococcus luteus = test: Antimicrobial activity against Micrococcus luteus at 300 ug/disc; assay type: functional; settings: read-out: IZ; in short: as §2
# Toxoplasma gondii [7] = test: Inhibition of Toxoplasma gondii infected in african green monkey Vero cells; assay type: functional, organism-based; in short: as §3
# Mycolicibacterium phlei = test: Antimicrobial activity against Mycobacterium phlei at 300 ug/disc; assay type: functional; settings: read-out: IZ; in short: as §2
# [8] = tested on: Mycolicibacterium smegmatis; test: Antimicrobial activity against Mycobacterium smegmatis at 300 ug/disc; assay type: functional; settings: read-out: IZ; in short: as §2
# [9] = tested on: Mycobacterium tuberculosis; test: Antimicrobial activity against Mycobacterium tuberculosis at 300 ug/disc; assay type: functional; settings: read-out: IZ
# In short: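 Agar disc diffusion: paper discs loaded with compound placed on agar plates seeded with a standardised microbial suspension. DMSO-only discs served as negative control. Chloramphenicol and rifampicin (bacteria) or nistatin (fungi) gave reference zones. Read-out was mean zone of inhibition diameter (mm). Each experiment was run three times and repeated if results differed.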
# Toxoplasma gondii [10] = test: Antiparasitic activity against Toxoplasma gondii infected african green monkey Vero cells at 20 mM assessed as infected cells; assay type: functional; in short: as §1
# Toxoplasma gondii [11] = test: Antiparasitic activity against Toxoplasma gondii infected african green monkey Vero cells at 0.1 mM assessed as infected cells; assay type: functional; in short: as §1
# Vero = test: Inhibition of uninfected african green monkey Vero cells; assay type: cell-based; settings: Chlorocebus sabaeus
# Klebsiella pneumoniae = test: Antimicrobial activity against Klebsiella pneumoniae at 300 ug/disc; assay type: functional; settings: read-out: IZ; in short: as §2
# Candida [12] = test: Antimicrobial activity against Candida sp. IMUR720 at 300 ug/disc; assay type: functional; settings: read-out: IZ; in short: as §2
# Candida [13] = test: Antimicrobial activity against Candida sp. IMUR4249 at 300 ug/disc; assay type: functional; settings: read-out: IZ; in short: as §2
# [14] = tested on: Mycobacterium tuberculosis; test: Antimicrobial activity against Mycobacterium tuberculosis; assay type: functional
SMILES,Activity (Toxoplasma gondii [1]) [%],zone of inhibition at 300 µg/disc (Staphylococcus aureus) [mm],zone of inhibition at 300 µg/disc (Enterococcus faecalis) [mm],Activity (Toxoplasma gondii [2]) [%],zone of inhibition at 300 µg/disc (Escherichia coli) [mm],zone of inhibition at 300 µg/disc (Candida [3]) [mm],zone of inhibition at 300 µg/disc (Bacillus subtilis) [mm],IC50 (Toxoplasma gondii [5]) [µM],zone of inhibition at 300 µg/disc (Candida albicans) [mm],zone of inhibition at 300 µg/disc (Saccharomyces cerevisiae) [mm],Activity (Toxoplasma gondii [6]) [%],zone of inhibition at 300 µg/disc (Micrococcus luteus) [mm],IC50 (Toxoplasma gondii [7]) [µM],zone of inhibition at 300 µg/disc (Mycolicibacterium phlei) [mm],zone of inhibition at 300 µg/disc [8] [mm],zone of inhibition at 300 µg/disc [9] [mm],Activity (Toxoplasma gondii [10]) [%],Activity (Toxoplasma gondii [11]) [%],IC50 (Vero) [µM],zone of inhibition at 300 µg/disc (Klebsiella pneumoniae) [mm],other results
COc1cccc(/C=N/N=C2\SC(CC(=O)O)C(=O)N2c2ccccc2)c1 (stereo unspecified),28.71,14,11,4.16,< 7,< 7,9,100,< 7,< 7,7.3,22,3000,< 7,< 7,< 7,0,34.16,5000,< 7,MFC (Candida [4]): 70 µg/mL; MIC (Candida [4]): 80 µg/mL; zone of inhibition at 300 µg/disc (Candida [12]): < 7 mm; zone of inhibition at 300 µg/disc (Candida [13]): 18 mm
O=C(O)CC1S/C(=N\N=C\c2ccc(F)cc2)N(c2ccccc2)C1=O (stereo unspecified),10.2,< 7,16,0,< 7,< 7,14,50,8,< 7,0,15,50,7,12,14,0,21.7,2000,< 7,MFC (Candida [4]): 70 µg/mL; MIC (Candida [4]): 80 µg/mL; zone of inhibition at 300 µg/disc (Candida [12]): < 7 mm; zone of inhibition at 300 µg/disc (Candida [13]): 22 mm
COc1ccc(/C=N/N=C2\SC(CC(=O)O)C(=O)N2c2ccccc2)c(OC)c1 (stereo unspecified),39.5,< 7,< 7,0,< 7,< 7,< 7,500,13,12,0,15,2000,< 7,< 7,< 7,0,66.36,5000,< 7,MFC (Candida [4]): 70 µg/mL; MIC (Candida [4]): 80 µg/mL; zone of inhibition at 300 µg/disc (Candida [12]): < 7 mm; zone of inhibition at 300 µg/disc (Candida [13]): 20 mm
O=C(O)CC1S/C(=N\N=C\c2ccc(Cl)cc2Cl)N(c2ccccc2)C1=O (stereo unspecified),18.08,10,15,0,< 7,< 7,17,1000,7,< 7,19.05,20,1500,12,16,22,0,63.23,2000,< 7,MBC [14]: 60 µg/mL; MIC [14]: 70 µg/mL; zone of inhibition at 300 µg/disc (Candida [12]): < 7 mm; zone of inhibition at 300 µg/disc (Candida [13]): 14 mm
